We go through eleven compounds from ChEMBL document CHEMBL6096700, “Modulation of Mitochondria-Endoplasmic Reticulum Contacts (MERCs) by Small Molecules as a New Strategy for Restoring Lipid Metabolism in an Amyotrophic Lateral Sclerosis Model” (J Med Chem, 2025).

Data set [1] can be described thus: Modulation of mitochondria-endoplasmic reticulum contacts in human HCT-116 cells expressing MERLIN by BRET assay. Type of data set: functional, cell-based. The essentials: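 MERLIN-HCT116 BRET biosensor cells (RLuc8 donor, mVenus acceptor) seeded at 4500/well for 24 h, then treated with compound overnight. Coelenterazine h 5 μM added for 8 min in the dark, read at RT. BRET = acceptor/donor emission minus RLuc8-only background, with DMSO, RLuc8 and RLuc8-mVenus controls; plates kept if Z'>0.7.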
(BRET reads energy transfer from a luciferase to a nearby fluorophore.)

The test system of data set [2] is HCT-116. The experiment in a line: Cytotoxicity against human HCT-116 cells assessed as cell viability at 1 uM incubated for 24 hrs by MTT assay. In kind it is toxicity, cell-based. The note with it: hct-116, 24 h. The essentials:
(§1)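 HCT116 cells grown in phenol red-free McCoy's 5A with 10% FBS and 1% penicillin/streptomycin. Exposed 24 h to compound at 1, 5 or 10 μM. Viability measured by MTT reduction to formazan read by absorbance, expressed as percent of untreated controls. Safety threshold >80% viability. Mean ± SEM of three independent experiments.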
(Formazan colour is commonly taken as a measure of viable cells.)

Data set [3] relates to HCT-116. Description: Induction of extracellular NBD-labeled cholesterol uptake in human HCT-116 cells at 1 uM incubated for 24 hrs followed by NBD-labeled cholesterol addition measured after 1 to 3 hrs by fluorescence based assay. Type of data set: functional, cell-based. The note with it: time 25-27 hrs. The essentials:
(§2)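 HCT116 cells seeded 24 h at 37 °C, 5% CO2, then treated with compound for 24 h. NBD-cholesterol added for 1 and 3 h. Cells washed three times with PBS, fluorescence read at 469/537 nm, compared with untreated cells. Mean ± SEM of three independent experiments.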

The nature of data set [4]: Permeability of compound incubated for 2.5 hrs by PAMPA. In kind it is ADME. The essentials:
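PAMPA-BBB: compounds in PBS/EtOH 70:30, pH 7.4, placed in a donor plate over a filter coated with porcine brain lipid in dodecane (20 mg/mL), with phosphate-buffer acceptor. Incubated 2 h 30 min at RT. Acceptor concentration read by absorbance at 2–5 wavelengths, three wells, two runs (mean ± SD). Ten reference drugs; CNS+ if Pe >4.4 × 10–6 cm s–1.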
Background: In PAMPA a lipid-coated filter parts donor from acceptor wells.

For data set [5], the system named is HCT-116. Description: Cytotoxicity against human HCT-116 cells assessed as cell viability at 5 uM incubated for 24 hrs by MTT assay. Type of data set: toxicity, cell-based. Conditions: hct-116, 24 h. The essentials:
as §1

The subject of data set [6] is Lymphoblastoid cell. Description: Induction of extracellular NBD-labeled cholesterol uptake in patient-derived C9orf72-mutated familial ALS lymphoblastoid cells at 5 uM incubated for 24 hrs followed by NBD-labeled cholesterol addition measured after 1 hr by fluorescence based assay. In kind it is functional. The note with it: Homo sapiens, time 25.0 hrs.
The test system of data set [7] is Lymphoblastoid cell. Description: Induction of extracellular NBD-labeled cholesterol uptake in patient-derived lymphoblastoid cells at 5 uM incubated for 24 hrs followed by NBD-labeled cholesterol addition measured after 1 hr in presence of EZE by fluorescence based assay. Type of data set: functional. The note with it: Homo sapiens, time 25.0 hrs.
Data set [8] has as its system Lymphoblastoid cell. Description: Induction of extracellular NBD-labeled cholesterol uptake in patient-derived Sporadic ALS lymphoblastoid cells at 5 uM incubated for 24 hrs followed by NBD-labeled cholesterol addition measured after 1 hr in presence of […] by fluorescence based assay. In kind it is functional. Conditions: Homo sapiens, time 25.0 hrs. The essentials: (§3)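 Lymphoblastoid lines from controls (C100, C112) and sporadic ALS patients (E2, E4) treated 24 h with compound at 5 μM. BLT1, SSO or EZE (10 μM) added 15 min before NBD-cholesterol, which was left for 1 h. Cells washed three times with PBS, fluorescence read at 469/537 nm. Run in triplicate; mean ± SEM.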

The test system of data set [9] is Lymphoblastoid cell. Description: Induction of extracellular NBD-labeled cholesterol uptake in patient-derived SOD1 ALS lymphoblastoid cells at 5 uM incubated for 24 hrs followed by NBD-labeled cholesterol addition measured after 1 hr by fluorescence based assay. The note with it: Homo sapiens, time 25.0 hrs. Type of data set: functional.
Data set [10] relates to Lymphoblastoid cell. The experiment in a line: Modulation of mitochondria-endoplasmic reticulum contacts in patient-derived Sporadic ALS lymphoblastoid cells at 5 uM incubated for 24 hrs by Seahorse XF analysis. In kind it is functional, cell-based. The note with it: Homo sapiens.
Data set [11] has as its system Lymphoblastoid cell. Description: Induction of extracellular NBD-labeled cholesterol uptake in patient-derived Sporadic ALS lymphoblastoid cells at 5 uM incubated for 24 hrs followed by NBD-labeled cholesterol addition measured after 1 hr in presence of SSO by fluorescence based assay. Type of data set: functional. The note with it: Homo sapiens, time 25.0 hrs. The essentials:
as §3

The subject of data set [12] is Lymphoblastoid cell. Description: Induction of extracellular NBD-labeled cholesterol uptake in patient-derived lymphoblastoid cells at 5 uM incubated for 24 hrs followed by NBD-labeled cholesterol addition measured after 1 hr in presence of […] by fluorescence based assay. In kind it is functional. The note with it: Homo sapiens, time 25.0 hrs.
Data set [13] deals with Lymphoblastoid cell. Description: Induction of cholesteryl ester formation in patient-derived lymphoblastoid cells at 5 uM incubated for 24 hrs by Amplex assay. The note with it: Homo sapiens. Type of data set: functional, cell-based. The essentials: (§4)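 Control and sporadic ALS lymphoblastoid cells treated 24 h with compound at 5 μM or vehicle. Lipids extracted from equal cell amounts with chloroform:methanol 2:1 (v/v). Organic phase dried, resuspended in assay buffer, and cholesteryl esters quantified with the Amplex cholesterol kit. Individual values reported.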

In data set [14] the test system is HCT-116. The experiment in a line: Modulation of mitochondria-endoplasmic reticulum contacts in human HCT-116 cells at 25 uM incubated for 1 hr by TEM analysis. In kind it is functional, cell-based.
The test system of data set [15] is Lymphoblastoid cell. Description: Induction of extracellular NBD-labeled cholesterol uptake in patient-derived Sporadic ALS lymphoblastoid cells at 5 uM incubated for 24 hrs followed by NBD-labeled cholesterol addition measured after 1 hr by fluorescence based assay. Type of data set: functional. The note with it: Homo sapiens, time 25.0 hrs.
For data set [16], the system named is Lymphoblastoid cell. Description: Induction of lipid droplet formation in patient-derived Sporadic ALS lymphoblastoid cells at 5 uM incubated for 24 hrs by TEM analysis. In kind it is functional, cell-based. The note with it: Homo sapiens. The essentials:
(§5)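 Control and sporadic ALS lymphoblasts with or without compound (5 μM, 24 h) were fixed 4 h at 4 °C in 4% paraformaldehyde/2.5% glutaraldehyde in 0.1 M phosphate pH 7.3. Postfixed in osmium tetroxide/potassium ferrocyanide, acetone-dehydrated, Spurr-embedded. 60 nm sections stained with lead citrate and imaged by TEM at 80 kV.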

For data set [17], the system named is Lymphoblastoid cell. Description: Induction of cholesteryl ester formation in patient-derived Sporadic ALS lymphoblastoid cells at 5 uM incubated for 24 hrs by Amplex assay. In kind it is functional, cell-based. Conditions: Homo sapiens. The essentials:
as §4

Data set [18] deals with HCT-116. The experiment in a line: Induction of extracellular NBD-labeled cholesterol uptake in human HCT-116 cells at 5 uM incubated for 24 hrs followed by NBD-labeled cholesterol addition measured after 3 hrs by fluorescence based assay. Type of data set: functional, cell-based. Conditions: time 27.0 hrs. The essentials: as §2
For data set [19], the system named is Lymphoblastoid cell. The experiment in a line: Restoration of mitochondrial cristae structure in patient-derived Sporadic ALS lymphoblastoid cells at 5 uM incubated for 24 hrs by TEM analysis. Conditions: Homo sapiens. In kind it is functional, cell-based. The essentials:
as §5

Data set [20] concerns Lymphoblastoid cell. The experiment in a line: Improvement in spare respiratory capacity in patient-derived Sporadic ALS lymphoblastoid cells at 5 uM incubated for 24 hrs by Seahorse XF analysis. Type of data set: functional, cell-based. The note with it: Homo sapiens. The essentials: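 Control and sALS lymphoblasts plated at 200,000 cells/well on poly-L-lysine and cultured 24 h ± compound (5 μM). Then moved to bicarbonate-free DMEM with 2 mM glutamine, 5 mM glucose, 2% FBS, 1 mM pyruvate and 5 mM HEPES pH 7.4, 1 h without CO2. Seahorse Mito Stress OCR: basal, oligomycin 1 μM, FCCP 3 μM, antimycin/rotenone 2.5 μM each. Four replicates, mean ± SEM.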

The test system of data set [21] is Lymphoblastoid cell. Description: Induction of lipid droplet formation in patient-derived Sporadic ALS lymphoblastoid cells at 5 uM incubated for 24 hrs by LipidTOX Green/DAPI staining based analysis. Type of data set: functional. Conditions: Homo sapiens. The essentials: (§6)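 Control and sporadic ALS lymphoblastoid cells treated 24 h with compound at 5 μM or vehicle, fixed in 4% PFA, washed in PBS. Lipid droplets stained 2 h with LipidTOX Green, nuclei with DAPI. Confocal imaging and image-based quantification of >100 cells per condition; mean ± SEM.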

Data set [22] deals with Lymphoblastoid cell. The experiment in a line: Induction of lipid droplet formation in patient-derived lymphoblastoid cells at 5 uM incubated for 24 hrs by LipidTOX Green/DAPI staining based analysis. Type of data set: functional. Conditions: Homo sapiens. The essentials: as §6
The subject of data set [23] is Lymphoblastoid cell. The experiment in a line: Induction of extracellular NBD-labeled cholesterol uptake in patient-derived lymphoblastoid cells at 5 uM incubated for 24 hrs followed by NBD-labeled cholesterol addition measured after 1 hr in presence of SSO by fluorescence based assay. Conditions: Homo sapiens, time 25.0 hrs. In kind it is functional.
Data set [24] has as its system Lymphoblastoid cell. Description: Induction of extracellular NBD-labeled cholesterol uptake in patient-derived Sporadic ALS lymphoblastoid cells at 5 uM incubated for 24 hrs followed by NBD-labeled cholesterol addition measured after 1 hr in presence of EZE by fluorescence based assay. In kind it is functional. Conditions: Homo sapiens, time 25.0 hrs. The essentials: as §3

The structures appear in SMILES notation. Calls of active or inactive are those of the source. Where a SMILES comes first, the peptide text is derived from it. The star is where a group is joined. Cbz = O=C(OCc1ccccc1)*

The term EC50 denotes the concentration at which the effect is half-maximal. Low values mean a more potent agent, high ones a less potent agent. In data set [1], `O=C(Nc1ccc([N+](=O)[O-])cc1)c1cccc2ccccc12` yielded an EC50 of 21.7 µM.

As for `O=C(Nc1ccc(F)cc1)c1cc(Cl)ccc1O`, in [1], it took 20.2 µM to reach a half-maximal effect (EC50).

For `CNC(=O)c1ccc(NC(=O)c2cc(Cl)ccc2O)cc1`, in data set [1], the EC50 came out at 10.2 µM.

For `N#Cc1ccc(NC(=O)c2cc(Cl)ccc2O)cc1`, the 50% effective concentration (EC50) in data set [1] is 9.7 µM. Further, the Activity result in [2] and in data set [5] was “Non-toxic” throughout. In addition, in data set [3], the outcome was inactive. In addition, in data set [4], the permeability result is listed as “Permeable”.

For `O=C(Nc1cccc([N+](=O)[O-])c1)c1cc(Cl)ccc1O`, in data set [1], the EC50 is 8.32 µM. The Activity result in [2] and in data set [5] was “Non-toxic” throughout. Moreover, in [3], the outcome was inactive. The permeability result in [4] is given as “Permeable”.

The compound `O=C(Nc1ccc([N+](=O)[O-])cc1Cl)c1cccc2ccccc12` yielded an EC50 in data set [1] of 3.34 µM.

Compound `O=C(Nc1ccc([N+](=O)[O-])cc1)c1cc(Cl)ccc1O` registered a 50% effective concentration (EC50) in [1] of 2.44 µM. The result in data set [3] was inactive. Further, the permeability result in data set [4] is listed as “Permeable”.

Consider `CC(C)C[C@@H](C=O)NC(=O)[C@H](CC(C)C)NC(=O)[C@H](CC(C)C)NC(=O)OCc1ccccc1` [MG-132] (Cbz-Leu-Leu-Leu-aldehyde), for which, in [1], the concentration for a half-maximal effect (EC50) turned out to be 13.7 µM.

On to `O=C(Nc1ccc([N+](=O)[O-])cc1Cl)c1cc(Cl)ccc1O` [NICLOSAMIDE], for which the EC50 in data set [1] stood at 5.68 µM. Further, in data set [2], the Activity result was “Non-toxic”. The outcome in data set [3] was inactive.

On to `O=C(Nc1ccccc1)c1cc(Cl)ccc1O`, for which the outcome in data set [6], in data set [7], in data set [10], in data set [11], in data set [13] and in data set [14] was Active. For the same compound, the result in data set [15], in data set [16], in data set [17], in data set [18], in data set [19] and in data set [20] was Active. For the same compound, the result in [21], in data set [22], in data set [23] and in data set [24] was Active. The Activity entry in data set [2] is “Non-toxic”; in data set [8], “Not active; The Result Suggests That Cell Surface Hdl Scavenger Receptor B, Type 1 (Sr-B1) May Be Involved In Mechanism Of Action”; in [12], “Not active; The Result Suggests That Cell Surface Hdl Scavenger Receptor B, Type 1 (Sr-B1) May Be Involved In Mechanism Of Action”; in [5], “Non-toxic”. Besides, the result in [3] and in [9] was inactive. Besides, the permeability entry in data set [4] is on record as “Permeable”.

The compound `O=C(Nc1ccc([N+](=O)[O-])cc1F)c1cc(Cl)ccc1O` registered an EC50 in [1] of 5.64 µM. In data set [2], the Activity result is listed as “Non-toxic”. Besides, the outcome in [3] was inactive.
